Experimental data as given in publication PMC10530161 (Bioorganic & medicinal chemistry, 2023).
“Also recorded” adds a separate entry of the source.

Key:
[1] = tested on: SW620 colorectal cancer cells which overexpress claudin-1; test: Cell survival assay in SW620 cells, single concentration 25 μM; assay type: cell-based; conditions: for inhibition at 25 µM: Homo sapiens, SW-620, read-out: % inhibition at 25 uM; for activity in SW620 cell survival assay: SW620 cells, initial SAR survey at 25 μM
SW620 cells = test: Dose response assay in SW620 cells; assay type: cell-based; conditions: starting at 12.5 μM
[2] = Mouse liver microsomal intrinsic clearance; assay type: in vitro ADME; conditions: for CLint scaled: mouse, liver microsomes, Intrinsinc Clearance mCLINT
Method in brief: (§1)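 Intrinsic clearance was measured in human or mouse liver microsomes, depending on the line. Predicted hepatic clearance was then calculated from each species' intrinsic clearance using the well-stirred organ clearance model, with binding terms excluded. The work was done externally as in vitro DMPK studies.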

[3] = Human liver microsomal intrinsic clearance; assay type: in vitro ADME; conditions: for CLint scaled: human, liver microsomes, Intrinsinc Clearance hCLINT
Method in brief: as §1

colorectal cancer = conditions: in vivo mouse model; cited from earlier work
CYP2D6 = CYP2D6 (Homo sapiens, UniProt P10635); test: CYP inhibition, CYP2D6; assay type: in vitro ADME
CYP2D6, sequence (P10635 whole entry): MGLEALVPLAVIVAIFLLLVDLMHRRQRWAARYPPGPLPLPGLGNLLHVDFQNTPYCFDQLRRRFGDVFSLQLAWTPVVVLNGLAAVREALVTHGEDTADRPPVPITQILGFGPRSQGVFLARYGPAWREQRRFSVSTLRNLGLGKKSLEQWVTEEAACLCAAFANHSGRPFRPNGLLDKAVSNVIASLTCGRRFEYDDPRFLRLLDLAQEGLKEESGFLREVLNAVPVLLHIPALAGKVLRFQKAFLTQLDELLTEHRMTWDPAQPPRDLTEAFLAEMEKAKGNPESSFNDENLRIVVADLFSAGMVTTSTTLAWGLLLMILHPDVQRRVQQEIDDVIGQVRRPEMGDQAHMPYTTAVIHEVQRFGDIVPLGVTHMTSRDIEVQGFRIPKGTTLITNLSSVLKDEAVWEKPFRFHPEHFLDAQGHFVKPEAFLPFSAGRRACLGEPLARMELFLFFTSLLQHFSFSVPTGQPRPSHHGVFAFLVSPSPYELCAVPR

CYP2C19 = CYP2C19 (Homo sapiens, UniProt P33261); test: CYP inhibition, CYP2C19; assay type: in vitro ADME
CYP2C19, sequence (P33261 whole entry): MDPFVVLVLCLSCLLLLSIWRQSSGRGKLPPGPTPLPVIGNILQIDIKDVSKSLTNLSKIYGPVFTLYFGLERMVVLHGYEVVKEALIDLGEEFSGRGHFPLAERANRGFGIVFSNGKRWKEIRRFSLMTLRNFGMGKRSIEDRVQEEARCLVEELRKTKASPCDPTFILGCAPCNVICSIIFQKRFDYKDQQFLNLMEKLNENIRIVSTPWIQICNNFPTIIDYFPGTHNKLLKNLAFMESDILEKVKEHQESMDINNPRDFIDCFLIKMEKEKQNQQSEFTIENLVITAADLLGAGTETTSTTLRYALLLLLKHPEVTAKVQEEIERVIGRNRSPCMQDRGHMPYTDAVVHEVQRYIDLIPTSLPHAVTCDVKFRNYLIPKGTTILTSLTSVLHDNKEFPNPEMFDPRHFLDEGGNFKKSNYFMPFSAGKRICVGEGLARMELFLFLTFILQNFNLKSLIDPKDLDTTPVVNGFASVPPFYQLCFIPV

CYP3A4 = CYP3A4 (Homo sapiens, UniProt P08684); test: CYP inhibition, CYP3A4; assay type: in vitro ADME
CYP3A4, sequence (P08684 whole entry): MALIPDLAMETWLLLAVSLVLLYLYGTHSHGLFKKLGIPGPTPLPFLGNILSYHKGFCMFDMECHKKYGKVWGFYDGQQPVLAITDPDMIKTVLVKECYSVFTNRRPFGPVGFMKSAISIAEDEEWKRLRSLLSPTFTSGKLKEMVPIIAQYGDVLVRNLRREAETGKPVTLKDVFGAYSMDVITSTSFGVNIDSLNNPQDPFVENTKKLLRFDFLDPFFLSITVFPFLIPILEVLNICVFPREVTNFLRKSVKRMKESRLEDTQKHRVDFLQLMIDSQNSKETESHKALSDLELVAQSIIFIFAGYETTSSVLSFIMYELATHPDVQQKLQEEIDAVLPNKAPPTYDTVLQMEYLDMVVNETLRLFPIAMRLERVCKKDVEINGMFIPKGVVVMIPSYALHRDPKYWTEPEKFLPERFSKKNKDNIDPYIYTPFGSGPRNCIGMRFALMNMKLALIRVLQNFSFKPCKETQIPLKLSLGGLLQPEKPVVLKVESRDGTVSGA

IEC-6 cells = test: General cytotoxicity, dose response in normal IEC-6 cells; assay type: cell-based; conditions: control for general cytotoxicity

CLint scaled [2] [mL/min/kg]	CLint scaled [3] [mL/min/kg]	Structure (SMILES)	inhibition at 25 µM [1] [%]	further results
–	–	O=C(NC(=S)Nc1ccc(-c2ncco2)cc1)c1ccc2cccnc2c1 [compound 37]	1.4	–
–	–	CCOc1cc2ccccc2cc1C(=O)NC(=S)Nc1ccc(-c2nc3ccccc3s2)cc1 [compound 31]	13	–
53.4	32.4	O=C(NC(=S)Nc1ccc(-c2nc3ccccc3o2)cc1)c1ccc2ccccc2c1 [compound 28]	76.4	% cell survival (SW620 cells): < 50%; stability in mouse liver microsomes [2]: moderate stability; stability in human liver microsomes [3]: moderate stability; activity in SW620 cell survival assay [1]: active; activity in in vivo model of colorectal cancer (colorectal cancer): active; also recorded: antitumor and chemosensitizer activities
38.2	< 20	COc1cc2ccccc2cc1C(=O)NC(=S)Nc1ccc(-c2nnco2)cc1 [compound 18]	–	inhibition at 10 µM (CYP2D6): < 50%; inhibition at 10 µM (CYP2C19): < 50%; stability in mouse liver microsomes [2]: moderate stability; inhibition at 10 µM (CYP3A4): < 50%; stability in human liver microsomes [3]: regained the stability
–	–	COc1ccccc1NC(=O)Nc1ccc(-c2nc3ccccc3[nH]2)cc1 [compound 40]	23.8	–
–	–	COc1cc2c(OC)cccc2cc1C(=O)NC(=S)Nc1ccc(-c2nc3ccccc3s2)cc1 [compound 34]	15.8	–
–	–	COc1cc2ccccc2cc1C(=O)NC(=O)Nc1ccc(-c2nnco2)cc1 [compound 26]	23.8	–
42.7	27.8	COc1cc2ccccc2cc1C(=O)NC(=S)Nc1ccc(-c2nc3ccccc3[nH]2)cc1 [compound 10]	–	stability in mouse liver microsomes [2]: moderate stability; stability in human liver microsomes [3]: moderate stability
57.8	125	COc1cc2ccccc2cc1C(=O)NC(=S)Nc1ccc(-c2ncc[nH]2)cc1 [compound 15]	–	concentration at which cytotoxicity was shown (IEC-6 cells): 12.5 µM; inhibition at 10 µM (CYP2D6): < 50%; inhibition at 10 µM (CYP2C19): < 50%; stability in mouse liver microsomes [2]: moderately stable; inhibition at 10 µM (CYP3A4): < 50%; stability in human liver microsomes [3]: instability
–	–	O=C(NC(=S)Nc1ccc(-c2nc3ccccc3[nH]2)cc1)c1ccc2cccnc2c1 [compound 35]	0	–
–	–	O=C1c2ccccc2CCN1C(=S)Nc1ccc(-c2ncco2)cc1 [compound 39]	0.9	–
–	–	COc1cc2ccccc2cc1C(=O)NC(=S)Nc1ccc(-c2nc3ccccc3s2)cn1 [compound 14]	–	activity in SW620 cell survival assay [1]: not active
–	–	COc1cc2ccccc2cc1C(=O)NC(=S)Nc1ccc(-c2cscn2)cc1 [compound 21]	29	–
–	–	COc1cc2ccccc2cc1C(=O)Nc1ccc(-c2nc3ccccc3s2)cc1 [compound 20]	42.3	–
–	–	COc1cc2ccccc2cc1C(=O)NC(=O)Nc1ccc(-c2nc3ccccc3s2)cc1 [compound 25]	0	–
37.7	202	COc1cc2ccccc2cc1C(=O)NC(=S)Nc1ccc(-c2nccs2)cc1 [compound 16]	–	stability in mouse liver microsomes [2]: moderately stable; stability in human liver microsomes [3]: instability
–	–	COc1cc2ccccc2cc1C(=O)Nc1ncc(C(F)(F)F)s1 [compound 22]	17.6	–
43.5	92.8	COc1cc2ccccc2cc1C(=O)NC(=O)Nc1ccc(-c2cscn2)cc1 [compound 27]	42.6	–
365	86.3	O=C(NC(=O)c1ccc2ccccc2c1)Nc1ccc(-c2nc3ccccc3[nH]2)cc1 [compound 29]	12.7	–
< 20	< 20	COc1cc2ccccc2cc1C(=O)NC(=S)Nc1ccc(-c2nc3ccccc3o2)cc1 [compound 11]	–	stability in mouse liver microsomes [2]: stable; stability in human liver microsomes [3]: stable; activity in SW620 cell survival assay [1]: not active
–	–	O=C(NC(=S)Nc1ccc(-c2nc3ccccc3o2)cc1)c1ccc2cccnc2c1 [compound 36]	0	–
–	–	CC(C)Oc1cc2ccccc2cc1C(=O)NC(=S)Nc1ccc(-c2nc3ccccc3o2)cc1 [compound 32]	17.2	–
236	67.8	COc1cc2ccccc2cc1C(=O)NC(=O)Nc1ccc(-c2nc3ccccc3[nH]2)cc1 [compound 23]	90.8	–
–	–	COc1cc2c(OC)cccc2cc1C(=O)NC(=S)Nc1ccc(-c2nc3ccccc3[nH]2)cc1 [compound 33]	37.6	–
–	–	COc1cc2ccccc2cc1C(=O)NC(=S)Nc1ccc(-c2nc3ccccc3o2)cn1 [compound 12]	–	activity in SW620 cell survival assay [1]: not active
–	–	COc1cc2ccccc2cc1C(=O)NC(=O)Nc1ccc(-c2nc3ccccc3o2)cc1 [compound 24]	0	–
–	–	COc1cc2ccccc2cc1C(=O)NC(=S)Nc1ccc(-c2nc3ccccc3s2)cc1 [compound 13]	–	activity in SW620 cell survival assay [1]: not active
–	–	CCOc1cc2ccccc2cc1C(=O)NC(=S)Nc1ccc(-c2nc3ccccc3o2)cc1 [compound 30]	0	–
46.2	< 20	COc1cc2ccccc2cc1C(=O)NC(=S)Nc1ccc(-c2ncon2)cc1 [compound 19]	18.4	stability in mouse liver microsomes [2]: moderate stability; stability in human liver microsomes [3]: regained the stability; activity in SW620 cell survival assay [1]: inactive
139	< 20	O=C1c2ccccc2CCN1C(=S)Nc1ccc(-c2nc3ccccc3o2)cc1 [compound 38]	–	–
